# RGS4 inh = human RGS4 inhibition; P49798; actives 0.45% (n = 310,000); HEK293 M3R/RGS4 inducible, Fluo-4 calcium flux; active compounds read high; triggered by carbachol at its EC20; B-score at 10 µM; AID 463165;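 active = B-score, a plate-corrected calcium signal, over three deviations above library mean, with baseline fluorescence within five deviations of library mean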;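 note: RGS4 expression induced by doxycycline in cells with stable M3 receptor; B-score is computed from the integrated fluorescence ratio over baseline after carbachol; higher B-score means a larger calcium signal and so more RGS4 inhibition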
# Target sequence (P49798 whole entry, looked up): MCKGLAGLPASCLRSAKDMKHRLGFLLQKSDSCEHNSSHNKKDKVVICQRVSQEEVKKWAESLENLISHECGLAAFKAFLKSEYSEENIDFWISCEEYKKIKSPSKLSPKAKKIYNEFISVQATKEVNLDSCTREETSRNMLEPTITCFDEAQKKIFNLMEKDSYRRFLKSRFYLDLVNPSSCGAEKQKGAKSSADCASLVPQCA
# MrgX1 ag = activates human MrgX1 receptor signaling. Q96LB2. MrgX1-HEK293 cells, Fluo-4 calcium fluorescence, agonist mode; active compounds read high. B-score at 10 µM. actives 0.44% (n = 310,000). AID 588627;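 active = calcium response B-score plate-corrected fluorescence ratio at least 3 library SD, with starting fluorescence B-score inside 5 SD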
# Target sequence (Q96LB2 whole entry, looked up): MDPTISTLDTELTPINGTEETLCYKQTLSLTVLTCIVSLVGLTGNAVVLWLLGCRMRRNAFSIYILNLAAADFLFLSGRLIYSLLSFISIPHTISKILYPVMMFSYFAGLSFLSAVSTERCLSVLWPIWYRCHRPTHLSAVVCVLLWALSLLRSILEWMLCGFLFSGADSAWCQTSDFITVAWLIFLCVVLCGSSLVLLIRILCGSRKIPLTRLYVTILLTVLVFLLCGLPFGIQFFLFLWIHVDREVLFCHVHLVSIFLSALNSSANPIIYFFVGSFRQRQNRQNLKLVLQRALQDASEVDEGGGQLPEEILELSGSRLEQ
#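 Material: MrgX1-expressing HEK293 cells / Dosing: compound as first of three additions / Incubation: overnight seeding, then 1 h dark dye loading / Signal: Fluo-4 NW calcium fluorescence / Evaluation: B-scored fluorescence response ratio / Benchmarks: positive and negative control wells on each plate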
# MrgX1 antag = blocks BAM8-22 activation of human MrgX1 receptor; MRGX1-HEK293 calcium flux, Fluo-4, BAM8-22 antagonism; active compounds read low; B-score at 10 µM; actives 1.3% (n = 310,000); AID 588676;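 active = calcium-response B-score plate-corrected more than 3 library SD below zero, starting fluorescence within 5 deviations, no agonist response on first addition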;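 note: peak minus trough fluorescence over baseline after final BAM8-22 challenge near maximal dose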
# RGS4 act = RGS4 potentiation or activation; HEK293 M3R/inducible RGS4, carbachol calcium flux Fluo4; active compounds read low; B-score at 10 µM; actives 0.92% (n = 310,000); AID 463111;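 active = B-score of the integrated calcium signal more than 4 SD below the library mean, with starting fluorescence not abnormally high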;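 note: negative B-score means reduced calcium response which marks RGS4 activation or potentiation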
#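 Detection: kinetic calcium fluorescence imaging with Fluo4-AM dye, 2 µM / Material: HEK293 cells with stable M3R and inducible RGS4 / Schedule: recording 10 s baseline at 1 Hz, 100 s post-agonist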
# MrgX1 allo act = allosterically activates human MrgX1 receptor signaling; MrgX1-HEK293, Fluo-4 calcium flux, FDSS; active compounds read high; actives 0.63% (n = 310,000); Q96LB2; B-score at 10 µM;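 active = plate-corrected calcium response at least 3 library SD above typical, normal starting fluorescence, not activating the receptor alone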;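 note: compound read alongside a low EC10 to EC30 dose of BAM8-22 agonist; peak minus trough fluorescence over baseline measured at the second addition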
# MrgX1 antag conf = confirmation of human MrgX1 receptor antagonists | MrgX1-HEK293, BAM8-22 calcium flux, Fluo-4; active compounds read low | shares compounds with MrgX1 antag | actives 19% (n = 2,300) | AID 602420 | remaining BAM8-22 calcium response % of control (active compounds read low), % at 10 µM;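 active = remaining agonist calcium response no higher than 100% minus 3 SD of agonist-only control wells, with starting fluorescence near control levels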;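 note: agonist BAM8-22 given at a near maximal EC90 to ECmax level; peak minus minimum fluorescence divided by baseline after agonist addition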
# HEK293 Ca flux = MrgX1 antagonist counter-screen hit in parental HEK293 cells; shares compounds with MrgX1 antag; Fluo-4 calcium fluorescence, FDSS; fluorescence ratio F(max-min)/F0 at 10 µM; actives 2% (n = 4,000); AID 624111;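 active = duplicate-averaged calcium fluorescence ratio at least three times the standard deviation of buffer wells, a nonspecific response in parental cells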
# HEK293 Ca counter = MrgX1 allosteric activator counter-screen hit in parental HEK293 cells; shares compounds with MrgX1 antag; parental HEK293 calcium flux, Fluo-4 fluorescence ratio; active compounds read high; fluorescence ratio F(max-min)/F0 at 10 µM; actives 0.4% (n = 4,000); AID 624114;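 active = calcium fluorescence ratio, averaged over duplicates, at least 3 SD of the buffer-well ratio, meaning a nonspecific response in receptor-free cells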;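 note: untransfected parental HEK293 lacking MrgX1 used as counterscreen for MrgX1 allosteric activators; fluorescence change taken during the second addition on a kinetic imager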
# HEK293 Ca cntr2 = MrgX1 activator counter-screen hit in parental HEK293 cells; fluorescence ratio F(max-min)/F0 at 10 µM; shares compounds with MrgX1 antag; Fluo-4 calcium fluorescence (FDSS); active compounds read high; actives 8.7% (n = 4,000);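 active = calcium fluorescence ratio at least three times the spread of buffer wells, meaning a non-specific response in parental cells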
# * marks the source's active call; other numbers are inactive results; i = inactive; / = no result given. Rows were chosen to be rich in hits. Some 3.5% of all compounds tested hit in one or more screens of this group.
SMILES,RGS4 inh,MrgX1 ag,MrgX1 antag,RGS4 act,MrgX1 allo act,MrgX1 antag conf,HEK293 Ca flux,HEK293 Ca counter,HEK293 Ca cntr2
COc1ccc(Cl)cc1S(=O)(=O)NCc1cccnc1,i,i,-5.7*,i,i,i,i,i,i
N#Cc1ccccc1S(=O)(=O)N1CCN(CC(=O)NC(=O)NC2CCCCC2)CC1,i,i,-6.3*,i,i,i,i,i,i
COc1ccc(OC)c(NC(=O)CN(Cc2ccccc2)S(C)(=O)=O)c1,i,i,-9.1*,i,i,i,i,i,i
Cc1ccc(C)c(CN2CCC(CNC(=O)Nc3ccc(Cl)cc3)CC2)c1,i,i,i,i,i,/,/,/,/
CC1(C)Cc2c(sc(NC(=O)C(=O)N3CCCCC3)c2C(N)=O)CO1,i,i,i,i,i,/,/,/,/
CN1CCN(Cc2nc3ccccc3c(=O)n2CC#N)CC1,i,i,-5.6*,i,i,i,i,i,i
NNC(=O)C1SCCN1S(=O)(=O)c1ccc(Cl)cc1 (centres undefined),i,i,i,i,i,/,/,/,/
Cn1c(SCC(=O)Nc2cccc(F)c2)nc2c(c1=O)SCC2,i,i,-8.8*,i,i,i,i,i,i
Cc1cc(Nc2ccccc2)n(-c2ccc(C(=O)O)cc2)n1,i,i,-4.5*,i,i,i,i,i,i
Cc1ccc(NCc2ccccc2F)cc1,i,i,-5.9*,i,i,i,i,i,i
Cc1ccc(C(=O)NC2CCCN(c3ccc(C(F)(F)F)cn3)C2)cn1 (centres undefined),i,i,i,i,i,/,/,/,/
CN(Cc1ccco1)S(=O)(=O)c1cc(F)ccc1CN1C(=O)c2cccnc2C1=O,i,i,-4.9*,i,i,i,i,i,i
COc1ccc(Cc2nnc(NS(C)(=O)=O)s2)cc1,i,i,-6.4*,i,i,i,i,i,i
COC(=O)c1c(C)[nH]c(C(=O)OCC(=O)N(CC(C)C)c2c(N)n(Cc3ccccc3)c(=O)[nH]c2=O)c1C,i,i,i,i,i,/,/,/,/
CC(=O)c1sc(NC(=O)COc2ccc(Cl)cc2Cl)nc1C,i,i,-4.7*,i,i,i,i,i,i
COc1ccc(C2c3ccc4ccccc4c3Oc3ncn(CCN(C)C)c(=N)c32)cc1 (centres undefined),i,i,i,i,i,/,/,/,/
COCC(=O)Nc1cc(C(=O)Nc2cccc(C)c2C)ccc1Cl,i,i,i,i,i,/,/,/,/
Cc1ccc(C(=O)NC(=S)Nc2ccc(N3CCOCC3)cc2)c(C)c1,i,i,-5.4*,i,i,i,i,i,i
CCCCN1CC[C@H]2C=CC[C@@H](C(=O)Nc3ccccc3)[C@H]2C1=O,i,i,i,i,i,/,/,/,/
COc1ccc(S(=O)(=O)N(C)C)cc1NC(=O)CSc1nnc(-c2cccnc2)o1,i,i,i,i,i,/,/,/,/
S=C(NCCc1c[nH]c2ccccc12)NC1CCCC1,i,i,-4.9*,i,i,i,i,i,i
CCOc1ccc(Cl)cc1S(=O)(=O)N1CCC(C(=O)NCc2cccnc2)CC1,i,i,i,i,i,/,/,/,/
Cc1ccc(N2C(=O)C3NN=C(C(=O)OCc4ccccc4)C3C2=O)cc1 (centres undefined),i,i,i,i,i,/,/,/,/
CN(C)S(=O)(=O)c1cccc(NC(=O)c2ccc(COc3ccccc3)cc2)c1,i,i,-4.8*,-7.2*,i,57%*,i,i,i
O=C(NCSC1=NCCS1)c1ccccc1,i,i,-5.3*,i,i,i,i,i,i
SMILES,RGS4 inh,MrgX1 ag,MrgX1 antag,RGS4 act,MrgX1 allo act,MrgX1 antag conf,HEK293 Ca flux,HEK293 Ca counter,HEK293 Ca cntr2
Cc1ccccc1-n1nnnc1SCC(=O)NCC1CCCO1 (centres undefined),i,i,i,i,i,/,/,/,/
COCC(C)NC(=O)c1cc(-c2ccc(O)cc2)on1 (centres undefined),i,i,-6*,i,i,i,i,i,i
CCc1nnc(NC(=O)c2cc(-c3ccccn3)nc3ccc(Br)cc23)s1,i,i,i,i,i,/,/,/,/
CC1CN(C(=O)Nc2ccc(F)cc2)C2(CCCCCC2)O1 (centres undefined),i,i,i,i,i,/,/,/,/
O=C(CSc1nnc(CNC(=O)c2ccccc2)o1)NCc1ccccc1Cl,i,i,-6.6*,i,i,i,i,i,i
COc1ccc(NC(=O)CN(C)C(=O)c2ccc(-c3ccccc3Cl)o2)cc1,i,i,-4.7*,i,i,i,i,i,i
Cc1ccccc1-c1nc2ccc(Cl)cc2c(=O)n1O,i,i,i,i,i,/,/,/,/
CCOC(=O)CCNC(=O)N1CCCC(Cc2ccccc2)(C(=O)OCC)C1 (centres undefined),i,i,i,i,i,/,/,/,/
O=C(NNC(=O)c1ccccc1O)c1ccco1,i,i,i,i,i,/,/,/,/
CCOc1ccc(CN2CCC(C(=O)N3CCN(c4ccccc4F)CC3)CC2)cc1OC,i,i,i,i,i,/,/,/,/
CCOc1ccc(N2C(=O)CC(Sc3ncccn3)C2=O)cc1 (centres undefined),i,i,i,i,i,/,/,/,/
CC1CCN(C(=O)c2[nH]cnc2C(=O)N[C@@H](Cc2ccccc2)C(=O)OC(C)(C)C)CC1,i,i,-7*,i,i,i,i,i,i
O=C(NC(NC(=S)Nc1cc(Cl)ccc1Cl)C(Cl)(Cl)Cl)c1ccco1 (centres undefined),i,i,-5.8*,i,i,60%*,i,i,i
O=C(Cn1nc(C(F)(F)F)cc1C1CC1)Nc1ccccc1F,i,i,-5.1*,i,i,i,i,i,i
COc1ccccc1NC(=O)c1cc2ccccc2nc1C,i,i,i,i,i,/,/,/,/
